Values joined by “and” are separate entries in the source; they are usually repeats but may differ in a detail not shown here. Identical values can stand only once.

For one compound, Radioactivity results are on record in ChEMBL document CHEMBL1130118, “A novel radioiodination reagent for protein radiopharmaceuticals with L-lysine as a plasma-stable metabolizable linkage to liberate m-iodohippuric acid after lysosomal proteolysis” (J Med Chem, 1997).

Type in all cases: ADME, organism-based
Data set [1] concerns Mus musculus. As to the kind of experiment: The biodistribution time for [131 I ]L-HML-NGA radioactivity after concomitant administration of [131 I ]L-HML-NGA and [125 I ]L-HML-IT-NGA in mice. It is expressed as percent injected dose per gram of blood tissue. The note with it: in vivo. The procedure, abridged:
(§1)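 Six-week-old male ddY mice were given one i.v. co-injection of a 131I/125I-labelled NGA pair, each diluted to 90 µg/mL protein in 0.1 M PBS pH 6.0 and mixed 1:1, giving 9 µg of each radioiodinated NGA per mouse. Groups of five were killed at 5, 15, 30 min, 1 h and 3 h. Organs were weighed and counted in a well counter. Values are % ID per organ, blood as % ID/g, mean (SD).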

Data set [2] is described as follows: Cumulative radioactivity exerted by [131 I ]L-HML-NGA in the urine at 24 hour postinjection of [131 I ]L-HML-NGA and [125 I ]HML-IT-NGA. The conditions noted are these: in vivo. The procedure, abridged:
(§2)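 Mice received one i.v. co-injection of the dual-isotope NGA mixture, 9 µg of each radioiodinated protein, and were housed in metabolic cages for 24 h. Cumulative urine and feces were collected and counted. Values are % injected dose, mean (SD) of five animals, with a Student's paired t-test between the two co-administered conjugates.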

In data set [3] the test system is Mus musculus. Nature of the data set: The biodistribution time for [131 I ]L-HML-NGA radioactivity after concomitant administration of [131 I ]L-HML-NGA and [125 I ]L-HML-IT-NGA in mice. It is expressed as percent injected dose per liver. The note with it: in vivo. The method, boiled down:
as §1

Data set [4] has as its system Mus musculus. As to the kind of experiment: The biodistribution time for [131 I ]L-HML-NGA radioactivity after concomitant administration of [131 I ]L-HML-NGA and [125 I ]D-HML-NGA in mice. It is expressed as percent injected dose per gram of blood tissue. The conditions noted are these: in vivo. The procedure, abridged:
as §1

Data set [5] deals with Mus musculus. Nature of the data set: The biodistribution time for [131 I ]L-HML-NGA radioactivity after concomitant administration of [131 I ]L-HML-NGA and [125 I ]D-HML-NGA in mice. It is expressed as percent injected dose per stomach. The conditions noted are these: in vivo. The procedure, abridged: as §1
Data set [6] concerns Mus musculus. Nature of the data set: The biodistribution time for [131 I ]L-HML-NGA radioactivity after concomitant administration of [131 I ]L-HML-NGA and [125 I ]MPH-NGA in mice. It is expressed as percent injected dose per intestine. The note with it: in vivo. The method, boiled down: as §1
In data set [7] the test system is Mus musculus. Nature of the data set: The biodistribution time for [131 I ]L-HML-NGA radioactivity after concomitant administration of [131 I ]L-HML-NGA and [125 I ]MPH-NGA in mice. It is expressed as percent injected dose per neck. The conditions noted are these: in vivo. The method, boiled down:
as §1

For data set [8], the system named is Mus musculus. As to the kind of experiment: The biodistribution time for [131 I ]L-HML-NGA radioactivity after concomitant administration of [131 I ]L-HML-NGA and [125 I ]L-HML-IT-NGA in mice. It is expressed as percent injected dose per gram of blood tissue. Values are mean(SD) of five anim. The note with it: in vivo. The method, boiled down:
as §1

Data set [9] is described as follows: Cumulative radioactivity exerted by [131 I ]L-HML-NGA in the feces at 24 hour postinjection of [131 I ]L-HML-NGA and [125 I ]HML-IT-NGA. The note with it: in vivo. The procedure, abridged:
as §2

The nature of data set [10]: Cumulative radioactivity exerted by [131 I ]L-HML-NGA in the urine at 24 hour postinjection of [131 I ]L-HML-NGA and [125 I ]D-HML-NGA. The note with it: in vivo. The method, boiled down: as §2
Data set [11] concerns Mus musculus. Nature of the data set: The biodistribution time for [131 I ]L-HML-NGA radioactivity after concomitant administration of [131 I ]L-HML-NGA and [125 I ]MIH-NGA in mice. It is expressed as percent injected dose per stomach. The note with it: in vivo. The procedure, abridged: as §1
For data set [12], the system named is Mus musculus. Nature of the data set: The biodistribution time for [131 I ]L-HML-NGA radioactivity after concomitant administration of [[131 I ]L-HML-NGA and [125 I ]L-HML-IT-NGA in mice. It is expressed as percent injected dose per kidney. The note with it: in vivo. The procedure, abridged:
as §1

Data set [13] is described as follows: Cumulative radioactivity exerted by [131 I ]L-HML-NGA in the feces at 24 hour postinjection of [131 I ]L-HML-NGA and [125 I ]D-HML-NGA. The conditions noted are these: in vivo. The procedure, abridged: as §2
Data set [14] concerns Mus musculus. Nature of the data set: The biodistribution time for [131 I ]L-HML-NGA radioactivity after concomitant administration of [[131 I ]L-HML-NGA and [125 I ]MPH-NGA in mice. It is expressed as percent injected dose per kidney. The conditions noted are these: in vivo. The method, boiled down:
as §1

In data set [15] the test system is Mus musculus. Nature of the data set: The biodistribution time for [131 I ]L-HML-NGA radioactivity after concomitant administration of [[131 I ]L-HML-NGA and [125 I ]D-HML-NGA in mice. It is expressed as percent injected dose per kidney. The note with it: in vivo. The procedure, abridged: as §1
For data set [16], the system named is Mus musculus. As to the kind of experiment: Biodistribution time for compound radioactivity after concomitant administration of compound and [125 I ]MIH-NGA in mice. It is expressed as % injected dose per liver. Values are mean(SD) of 5 animals for each experiment after 5 minutes. The note with it: in vivo. The procedure, abridged: as §1
The test system of data set [17] is Mus musculus. As to the kind of experiment: The biodistribution time for [131 I ]L-HML-NGA radioactivity after concomitant administration of [131 I ]L-HML-NGA and [125 I ]MIH-NGA in mice. It is expressed as percent injected dose per intestine. The note with it: in vivo. The method, boiled down: as §1
For data set [18], the system named is Mus musculus. As to the kind of experiment: The biodistribution time for [131 I ]L-HML-NGA radioactivity after concomitant administration of [[131 I ]L-HML-NGA and [125 I ]MIH-NGA in mice. It is expressed as percent injected dose per kidney. The note with it: in vivo. The procedure, abridged: as §1
Data set [19] is described as follows: Cumulative radioactivity exerted by [131 I ]L-HML-NGA in the feces at 24 hour postinjection of [131 I ]L-HML-NGA and [125 I ]MPH-NGA. The note with it: in vivo. The method, boiled down: as §2
A further data set is filed under the species Homo sapiens. Nature of the data set: The percent protein-bound radioactivity in NGAfractions following incubation of radioiodinated [131 I ]L-HML-NGA in human serum after 24 hours. The method, boiled down:
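Conjugates were diluted to 0.5 mg/mL in 0.1 M PBS pH 6.0, and 20 µL was added to 230 µL of freshly prepared human serum. Samples were incubated at 37 °C and taken at 1, 3, 6 or 24 h. Protein-bound fraction (Rf 0) was separated from small metabolites (Rf 0.6-0.9) by paper chromatography in methanol-water 4:1. Protein-bound radioactivity was divided by the initial radiochemical purity. Values are mean (SD).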

The test system of data set [20] is Mus musculus. Nature of the data set: The biodistribution time for [131 I ]L-HML-NGA radioactivity after concomitant administration of [131 I ]L-HML-NGA and [125 I ]MPH-NGA in mice. It is expressed as percent injected dose per stomach. The note with it: in vivo. The method, boiled down: as §1
For data set [21], the system named is Mus musculus. Nature of the data set: The biodistribution time for [131 I ]L-HML-NGA radioactivity after concomitant administration of [131 I ]L-HML-NGA and [125 I ]MIH-NGA in mice. It is expressed as percent injected dose per neck. The note with it: in vivo. The procedure, abridged:
as §1

Data set [22] relates to Mus musculus. Nature of the data set: The biodistribution time for [131 I ]L-HML-NGA radioactivity after concomitant administration of [131 I ]L-HML-NGA and [125 I ]D-HML-NGA in mice. It is expressed as percent injected dose per intestine. The conditions noted are these: in vivo. The method, boiled down: as §1
A short description of data set [23]: Cumulative radioactivity exerted by [131 I ]L-HML-NGA in the feces at 24 hour postinjection of [131 I ]L-HML-NGA and [125 I ]MIH-NGA. The conditions noted are these: in vivo. The method, boiled down: as §2

For the compound `N[C@@H](CS)C(=O)SC1CC(=O)N(CCCC[C@H](NC(=O)CNC(=O)c2cccc([131I])c2)C(=O)O)C1=O` (some centres undefined), the Radioactivity is 1.13% and 1.72% and 0.8% and 0.48% with Mus musculus [1]; 80.07% in data set [2]; 54.25% with Mus musculus [3]; 1.9% and 3.14% and 1.63% and 0.82% and 0.5% with Mus musculus [4]; 0.2% and 0.5% and 0.88% and 0.78% and 0.69% in the data set on Mus musculus [5]; 0.66% and 4.66% and 4.59% and 5.75% and 5.43% in the data set on Mus musculus [6]. Also, the Radioactivity is 0.05% and 0.23% and 0.09% and 0.03% in the data set on Mus musculus [7]; 3.19% in the data set on Mus musculus [8]; 2.83% in data set [9]; 80.78% in [10]; 0.39% and 0.47% and 0.46% and 0.45% and 0.51% in the data set on Mus musculus [11]; 0.28% and 4.91% and 4.92% and 0.96% and 0.21% with Mus musculus [12]. Further, the Radioactivity was 4.4% in [13]; 0.76% and 5.3% and 2.3% and 0.31% and 0.13% with Mus musculus [14]; 1.07% and 4.49% and 1.55% and 0.61% and 0.27% with Mus musculus [15]; 94.15% in the data set with Mus musculus [16]; 0.78% and 3.57% and 5.41% and 6.15% and 4.54% in the data set with Mus musculus [17]; 0.84% and 4.16% and 2.19% and 0.51% and 0.16% in the data set with Mus musculus [18]. In addition, the Radioactivity in data set [19] was 3.28%; in the data set filed under Homo sapiens, 97.23%; with Mus musculus [20], 0.26% and 0.57% and 0.3% and 0.29% and 0.33%; in the data set with Mus musculus [21], 0.07% and 0.25% and 0.12% and 0.05% and 0.03%; with Mus musculus [22] it was 1.77% and 4.88% and 7.76% and 9.83% and 8.6%; in data set [23] it was 5.87%.
